Values after ≈ are worked out from the molar mass of the structure shown.
How the values were obtained:
A204 = experiment: In vitro antitumor activity against A204 rhabdomyosarcoma tumor cell line was determined; format: functional; conditions: Homo sapiens, read-out: ID50 (the source's name)
Procedure, shortened: (§1)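 Cell growth inhibition in vitro measured by the PIT method, with mitomycin C as positive reference.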

L1210 = experiment: In vitro antitumor activity against L1210 lymphocytic leukemia tumor cell line was determined; format: functional; conditions: Mus musculus, read-out: ID50 (the source's name)
Procedure, shortened: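 Inhibition of L1210 leukemia colony formation in vitro, with mitomycin C as positive reference.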

Mus musculus [1] = experiment: Body wieght treated/body weight untreated controls of compound (6 mg/kg) was evaluated in vivo for antitumor activity against MAC 16 in female NMRI mice on day 12; format: functional
Mus musculus [2] = experiment: Body wieght treated/body weight untreated controls of compound (6 mg/kg) was evaluated in vivo for antitumor activity against MAC 16 in female NMRI mice on day 4; format: functional
Mus musculus [3] = experiment: Mean relative body weight change of treated / mean relative body weight change of control when compound (2 mg/kg/day) administered to inhibit growth of human tumor xenograft GXF 97 was reported at day 14 in nude mice; format: functional
Mus musculus [4] = experiment: Mean relative body weight change of treated / mean relative body weight change of control when compound (2 mg/kg/day) administered to inhibit growth of human tumor xenograft GXF 97 was reported at day 28 in nude mice; format: functional
Mus musculus [5] = experiment: Percentage change in body weight [(day 6 - day 1)/ day 1] for antitumor activity against P388 Leukemia in CD2 mice at fractioned dose treatment of 1 mg/kg; format: functional
Procedure, shortened: (§2)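 Mouse P388 leukemia model. Drugs were given intraperitoneally, either as a single injection or once daily for 9 consecutive days (fractioned schedule). Outcomes were median survival time in days, %T/C, and % body weight change.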

Mus musculus [6] = experiment: Percentage change in body weight [(day 6 - day 1)/ day 1] for antitumor activity against P388 Leukemia in CD2 mice at fractioned dose treatment of 3 mg/kg; format: functional; procedure, shortened: as §2
Mus musculus [7] = experiment: Percent change in body weight [(day 6 - day 1)/ day 1] when P388 Leukemic CD2 mice were treated with a compound (6 mg/Kg); format: functional
Mus musculus [8] = experiment: Mean relative body weight change of treated / mean relative body weight change of control when compound (2 mg/kg/day) administered to inhibit growth of human tumor xenograft GXF 97 was reported at day 21 in nude mice; format: functional
Mus musculus [9] = experiment: Median survival time in days for antitumor activity against P388 Leukemia in CD2 mice at a single dose treatment of 6 mg/kg; format: functional
Procedure, shortened: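 P388 leukemia-bearing mice were given one intraperitoneal injection. The read-out was median survival time in days, reported alongside %T/C and % body weight change.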

Mus musculus [10] = experiment: Median survival time in days for antitumor activity against P388 Leukemia in CD2 mice at fractioned dose treatment of 1 mg/kg; format: functional
Procedure, shortened: (§3)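 P388 leukemia-bearing mice were dosed intraperitoneally once daily for 9 consecutive days (fractioned schedule). The read-out was median survival time in days, reported alongside %T/C and % body weight change.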

Mus musculus [11] = experiment: Median survival time in days for antitumor activity against P388 Leukemia in CD2 mice at fractioned dose treatment of 3 mg/kg; format: functional; procedure, shortened: as §3
Mus musculus [12] = experiment: Percent inhibition of compound (50 mg/Kg) was evaluated in vivo for antitumor activity against MAC 13 in female NMRI mice on day 29; format: functional
Procedure, shortened: (§4)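 MAC 13 in female NMRI mice. Drugs were given in arachis oil BP by ip route on day 2 or day 29. % inhibition was derived from treated/untreated control tumor weight (volume); a negative value indicates stimulation.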

Mus musculus [13] = experiment: Percent inhibition of compound (6 mg/kg) was evaluated in vivo for antitumor activity against MAC 13 in female NMRI mice on day 2; format: functional; procedure, shortened: as §4
Mus musculus [14] = experiment: Percent T/C ([…]) for antitumor activity against P388 Leukemia in CD2 mice at a single dose treatment of 6 mg/kg; format: functional
Procedure, shortened: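 P388 leukemia mice given a single intraperitoneal injection. Median survival time (days) and body weight change were recorded. %T/C was derived from the survival of treated versus control mice.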

Mus musculus [15] = experiment: Percent T/C ([…]) for antitumor activity against P388 Leukemia in CD2 mice at fractioned dose treatment of 1 mg/kg; format: functional
Procedure, shortened: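 P388 leukemia mice dosed intraperitoneally once daily for 9 consecutive days. Median survival time (days) and body weight change were recorded. %T/C was based on survival of treated versus control mice.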

Mus musculus [16] = experiment: Percent T/C ([…]) for antitumor activity against P388 Leukemia in CD2 mice at fractioned dose treatment of 3 mg/kg; format: functional; procedure, shortened: as §2
Mus musculus [17] = experiment: Relative tumor size on day 28 was reported when compound (2 mg/kg/day) administered to inhibit growth of human tumor xenograft GXF 97 in nude mice; format: functional
Procedure, shortened: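 GXF 97 human gastric xenograft grown subcutaneously in nude mice for 24 days, then mice randomized; treatment began 1 day later. Fractioned ip injections on days 1-4, or single iv injection on day 1; 4-5 mice per group. Tumor size from length and width; relative tumor size (% of controls) read at day 28.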

Mus musculus [18] = experiment: Compound (40 mg/Kg) was evaluated in vivo for antitumor activity against MAC 16 in female NMRI mice on day 12 and ratio of tumor weight of treated to that of control was determined; format: functional
Mus musculus [19] = experiment: Compound (40 mg/Kg) was evaluated in vivo for antitumor activity against MAC 16 in female NMRI mice on day 29 and ratio of tumor weight of treated to that of control was determined; format: functional
Mus musculus [20] = experiment: Compound (6 mg/Kg) was evaluated in vivo for antitumor activity against MAC 16 in female NMRI mice on day 4 and ratio of tumor weight of treated to that of control was determined; format: functional
WiDr = experiment: In vitro antitumor activity against WiDr colon carcinoma tumor cell line was determined; format: functional; conditions: Homo sapiens, read-out: ID50 (the source's name); procedure, shortened: as §1
Mus musculus [21] = experiment: Ability of administered compound (2 mg/kg/day) to inhibit growth of human tumor xenograft GXF 97 was assessed on day 14 in nude mice
Mus musculus [22] = experiment: Ability of administered compound (2 mg/kg/day) to inhibit growth of human tumor xenograft GXF 97 was assessed on day 21 in nude mice
Mus musculus [23] = experiment: Ability of intravenously administered compound (2 mg/kg, single dose) to inhibit growth of human tumor xenograft GXF 97 was assessed on day 28 in nude mice
Mus musculus [24] = experiment: Compound (6 mg/Kg) was evaluated in vivo for antitumor activity against MAC 13 in female NMRI mice on day 2 and ratio of tumor weight of treated to that of control was determined

CO[C@@]12[C@H](COC(N)=O)C3=C(C(=O)C(C)=C(N)C3=O)N1C[C@@H]1N[C@@H]12 [MITOMYCIN]
IC50 (A204): 0.02 µg/mL (≈ 0.0598 µM) | IC50 (L1210): 0.031 µg/mL (≈ 0.0927 µM) | BW (Mus musculus [1]): 96% | BW (Mus musculus [2]): 106% | BWC (Mus musculus [3]): 108.9% | BWC (Mus musculus [4]): 108.4% | BWC (Mus musculus [5]): -5.4% | BWC (Mus musculus [6]): -8% | BWC (Mus musculus [7]): -18.1% | BWC (Mus musculus [8]): 108.5% | MST (Mus musculus [9]): 21 days | MST (Mus musculus [10]): 34 days | MST (Mus musculus [11]): 21 days | I (Mus musculus [12]): 92.6% | I (Mus musculus [13]): 88.4% | T/C (Mus musculus [14]): 191% | T/C (Mus musculus [15]): 309% | T/C (Mus musculus [16]): 191% | Relative TS (Mus musculus [17]): 17% | T/C (Mus musculus [18]): 81% | T/C (Mus musculus [19]): 7.4% | T/C (Mus musculus [20]): 60% | IC50 (WiDr): 0.031 µg/mL (≈ 0.0927 µM) | T/C (Mus musculus [21]): 9.9% | T/C (Mus musculus [22]): 4.1% | T/C (Mus musculus [23]): 2.6% | T/C (Mus musculus [24]): 11.6%

— ChEMBL document CHEMBL1124534, “Synthesis, mechanism of action, and biological evaluation of mitosenes” (1989)
